Assay outcomes: PubChem, several laboratories
Rows were chosen to be rich in hits. Some 3.3% of all compounds tested hit in one or more screens of this group.
ABCB6 inh MLPCN – inhibitors of human ABC transporter ABCB6; 360,000 compounds, 0.19% hits; AID 602162; Q9NP58; K562-ABCB6 porphyrin accumulation, flow cytometry, 1 h; hits give low values; fluorescence ratio to DMSO, % at 10 µM;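 active = fluorescence ratio to DMSO below 75%, the collection mean minus 3 SD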;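 note: signal is porphyrin accumulated inside mitochondria; lower ratio means ABCB6 inhibition with less porphyrin fluorescence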
GAA850 FXN act – activators of GAA850 frataxin (FXN) promoter; HEK293 lucGAA850 FXN promoter luciferase reporter, 24 h; percent of 10 µM SAHA response; activation, % at 6 µM; 360,000 compounds, 0.56% hits; AID 540364;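 active = activation above the average of all compounds screened plus 3 SD, cutoff fixed separately per campaign, cut at about 7.5% in these data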
AHR act – activators of human aryl hydrocarbon receptor; AHR-responsive luciferase reporter cells, luminescence; activation, % at 5 µM; 320,000 compounds, 2.5% hits; in the data active = activation above about 47%
Target sequence (P35869 whole entry, looked up): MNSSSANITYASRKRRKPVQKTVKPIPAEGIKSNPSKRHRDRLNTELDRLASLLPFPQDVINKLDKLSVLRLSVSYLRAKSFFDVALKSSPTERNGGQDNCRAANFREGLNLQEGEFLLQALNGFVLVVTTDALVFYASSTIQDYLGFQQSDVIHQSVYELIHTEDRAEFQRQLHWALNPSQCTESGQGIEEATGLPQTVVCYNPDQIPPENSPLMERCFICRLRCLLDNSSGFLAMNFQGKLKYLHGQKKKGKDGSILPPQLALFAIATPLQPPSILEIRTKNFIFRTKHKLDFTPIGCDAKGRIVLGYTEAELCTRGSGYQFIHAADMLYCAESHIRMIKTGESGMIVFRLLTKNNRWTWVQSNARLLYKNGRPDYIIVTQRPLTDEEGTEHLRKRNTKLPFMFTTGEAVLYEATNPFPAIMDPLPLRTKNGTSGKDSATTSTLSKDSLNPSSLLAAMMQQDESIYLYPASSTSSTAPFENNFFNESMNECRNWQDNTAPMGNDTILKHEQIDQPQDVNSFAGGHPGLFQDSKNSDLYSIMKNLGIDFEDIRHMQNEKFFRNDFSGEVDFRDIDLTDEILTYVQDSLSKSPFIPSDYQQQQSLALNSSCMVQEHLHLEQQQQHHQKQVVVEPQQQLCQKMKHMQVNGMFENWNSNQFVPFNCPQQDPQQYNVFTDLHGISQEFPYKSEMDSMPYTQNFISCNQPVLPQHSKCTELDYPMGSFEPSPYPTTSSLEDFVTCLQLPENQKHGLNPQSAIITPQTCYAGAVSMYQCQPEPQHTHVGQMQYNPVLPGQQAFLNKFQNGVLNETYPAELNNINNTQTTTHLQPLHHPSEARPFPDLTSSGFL
STAT3 activator – activators of IL-6 induced STAT3 signaling; U3A cells, IL-6 STAT3-luciferase reporter, luminescence; 100% = signal with IL-6 EC80 alone; activation (% of control), % at 5.6 µM; 190,000 compounds, 0.91% hits; AID 871;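 active = activation above the screen-wide mean of compound activation plus 3 SD, cut at about 130% in these data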
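Material: STAT1-lacking human U3A cells, STAT3 luciferase reporter | Benchmarks: IL-6-only wells as 100% reference | Probe or stimulus: IL-6 (33 ng/mL) | Timing: Compound 1 h, then IL-6 6 h at 37 °C | Detection: Luminescence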
ABCB6 inh CP1 – human ABCB6 transporter inhibition; K562-ABCB6 porphyrin accumulation, flow cytometry, 1 h; hits give low values; shares compounds with ABCB6 inh MLPCN; ratio response (% of DMSO), % at 10 µM; 700 tested, under 10 active;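 active = repeat-averaged ratio response below 75% of DMSO, the collection mean minus 3 SD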;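 note: median porphyrin fluorescence at 575 nm with 488 nm excitation from mitochondria; lower ratio means less porphyrin signal so ABCB6 inhibition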
K562 vector FC – counter-screen for ABCB6 inhibitors: effect in vector-only K562 cells; 25 tested, under 10 active; percent response (fluorescence), % at 100 µM; shares compounds with ABCB6 inh MLPCN; K562 empty-vector cells, flow cytometry fluorescence, 1 h;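 active = compounds whose half-maximal effective concentration is below 100 µM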
Each line names hits and unclear results; the compound was inactive in the other large screens (follow-up assays come after a bar, where shown).

CCOC(=O)C1CCN(C(=O)CCc2nnc3ccc(N4CCC(C)CC4)nn23)CC1	none (no result: STAT3 activator) | ABCB6 inh CP1 inactive
CCCCn1c(N)c(N(CCOC)C(=O)CN2c3ccccc3CC2C)c(=O)[nH]c1=O (stereo not drawn)	none
N#C/C(=C\c1ccncc1)c1nc2ccccc2o1	none (no result: STAT3 activator)
CCCNC(=O)CCc1nnc2ccc(N3CCC(C)CC3)nn12	none (no result: STAT3 activator) | ABCB6 inh CP1 inactive
CCSc1nc2sc3c(c2c(=O)[nH]1)CC(C)(CC)OC3 (stereo not drawn)	ABCB6 inh MLPCN 61 | ABCB6 inh CP1 inactive
CCOC(=O)c1c(C)oc2ccc(NS(=O)(=O)c3cccs3)cc12	none
CC(=O)Nc1ccc(NC(=O)c2nc(S(=O)(=O)Cc3ccccc3)ncc2Cl)cc1	ABCB6 inh MLPCN 70 (no result: STAT3 activator) | K562 vector FC inactive
C(=N\Nc1nncc2ccccc12)/c1ccccc1	none (no result: STAT3 activator)
Cc1ccc(CS(=O)(=O)c2ncc(Cl)c(C(=O)Nc3ccc(OC(F)F)cc3)n2)cc1	ABCB6 inh MLPCN 62 (no result: STAT3 activator) | K562 vector FC inactive
Cc1noc(C)c1CSc1nnnn1-c1ccc(Cl)cc1	none
O=C(OCC(=O)N1CCC(Cc2ccccc2)CC1)c1cc(Cl)ccc1O	none (no result: STAT3 activator)
CCN(CC)S(=O)(=O)c1ccc(C)c(NC(=O)CN2C(=O)NC3(CCCC3)C2=O)c1	ABCB6 inh MLPCN 74 (no result: STAT3 activator) | ABCB6 inh CP1 inactive
O=c1c2[nH]c3ccccc3c2ncn1Cc1ccncc1	none
Cc1cccc(NC(=O)c2cc(NC(=O)CCCC(=O)O)ccc2Cl)n1	ABCB6 inh MLPCN 53 | ABCB6 inh CP1 inactive
Cc1cc(C)c(C#N)c(Nc2ccccc2)n1	none
Cc1cc(C)cc(N(CC(=O)Nc2ccc(C(F)(F)F)cc2)S(=O)(=O)c2c(C)[nH]c(=O)[nH]c2=O)c1	none (no result: STAT3 activator)
CCOC(=O)CN1C(c2ccc(O)cc2)Nc2ccc(Br)cc2C1c1ccccc1 (stereo not drawn)	ABCB6 inh MLPCN 73 | ABCB6 inh CP1 inactive
Cc1cc(Cl)ccc1OCCn1cncn1	none
CCCn1c(=N)n(CC(=O)c2cccs2)c2ccccc21	none
Cc1ccc(Nc2nc(-c3cccnc3)nc3ccccc23)cc1	ABCB6 inh MLPCN 71 (no result: STAT3 activator) | ABCB6 inh CP1 inactive
O=c1nc(-c2ccccc2)c2ccccc2[nH]1	none
CCOc1ccc2nc(NC3=NC(C)(C)C=C(C)N3)nc(C)c2c1	none
CCc1nnc(NC(=O)c2nc(S(=O)(=O)Cc3ccccc3)ncc2Cl)s1	none (no result: STAT3 activator) | K562 vector FC inactive
CCCCCCN1C[C@H](O)[C@@H](n2cc(COC(=O)c3ccccc3)nn2)C[C@@H]1c1ccc(Cl)cc1	none (no result: AHR act, STAT3 activator)
O=C(N/N=C/c1ccccn1)c1cc(-c2ccc(Br)cc2)nc2ccccc12	none (no result: STAT3 activator)
CC(C)c1nnc(NC(=O)c2nc(S(=O)(=O)Cc3ccc(F)cc3)ncc2Cl)s1	none (no result: STAT3 activator) | K562 vector FC inactive
COc1ccc(-c2nc(-c3ccccc3)ncc2S(C)(=O)=O)cc1	none
CS(=O)(=O)N1CCC(C(=O)N2CCN(c3ccc(F)cc3)CC2)CC1	none
Cc1cc2c(cc1C)CSC(c1c(O)ccc3ccccc13)SC2	none
COc1ccccc1Oc1cn[nH]c1-c1ccc(OCC(=O)NN)cc1O	none (no result: STAT3 activator)
CCc1nnc(NC(=O)c2nc(S(=O)(=O)Cc3cccc(C)c3)ncc2Cl)s1	none (no result: STAT3 activator) | K562 vector FC inactive
CSc1nnc(NC(=O)c2nc(S(=O)(=O)Cc3ccccc3F)ncc2Cl)s1	none (no result: STAT3 activator)
COc1cccc(CNS(=O)(=O)c2cn(C)cn2)c1	ABCB6 inh MLPCN 8.0 | ABCB6 inh CP1 inactive
Cn1c(CNc2ccc(F)cc2)nc2ccccc21	none (no result: AHR act, STAT3 activator)
CCN(C(=O)COC(=O)C(Cc1ccccc1)N1C(=O)c2ccccc2C1=O)C1CCS(=O)(=O)C1 (stereo not drawn)	none
CCC(=O)c1ccc(N2CCC(C)CC2)c(F)c1	none
CCN(CC(=O)Nc1c(F)cccc1F)C(=O)c1ccc2c(c1)OCO2	none (no result: STAT3 activator)
CC1CCN(c2ccc3nnc(CCC(=O)NCCCOC(C)C)n3n2)CC1	none (no result: STAT3 activator) | ABCB6 inh CP1 inactive
CCOC(=O)c1c(NC(=O)CSc2c[nH]c3ccccc23)sc2c1CCC2	none
CCOC(=O)CNC(=O)CCc1nnc2ccc(N3CCC(C)CC3)nn12	none (no result: STAT3 activator) | ABCB6 inh CP1 inactive
Cc1nnc(NC(=O)c2nc(S(=O)(=O)Cc3ccccc3C)ncc2Cl)s1	none (no result: STAT3 activator) | K562 vector FC inactive
CC1CC(C)CN(C(=O)CCc2nnc3ccc(N4CCCCC4)nn23)C1 (stereo not drawn)	none (no result: STAT3 activator) | ABCB6 inh CP1 inactive
NC(c1ccccc1)c1csc(Nc2ccc(C(F)(F)F)cn2)n1 (stereo not drawn)	ABCB6 inh MLPCN 71 (no result: AHR act, STAT3 activator) | ABCB6 inh CP1 inactive
Cc1ccc(CN2C(=O)N/C(=C/c3ccc4c(c3)n(C)c(=O)n4C)C2=O)cc1	none (no result: ABCB6 inh MLPCN, GAA850 FXN act)
COc1ccc(N(C(=O)C(C)C)S(=O)(=O)c2ccc(Cl)cc2)cc1	ABCB6 inh MLPCN 48 | ABCB6 inh CP1 inactive
c1ccc(CCN2CCN(c3ncnc4c3cnn4-c3ccccc3)CC2)cc1	none
Cc1ccc(CN(C)C(=O)c2ccccc2Oc2ccccc2)o1	ABCB6 inh MLPCN 67 | ABCB6 inh CP1 inactive
O=C(Nc1nc(-c2ccc(F)c(F)c2)cs1)Nc1ccc(F)cc1F	none (no result: STAT3 activator)
CC1(C(=O)N2CCN(C(=O)c3ccco3)CC2)CCN1Cc1ccccc1OC(F)F (stereo not drawn)	ABCB6 inh MLPCN 70 (no result: AHR act, STAT3 activator) | ABCB6 inh CP1 inactive
Cc1cc2c(C)nc(Cc3ccccc3)nc2o1	ABCB6 inh MLPCN 9.0, AHR act 54 | ABCB6 inh CP1 inactive
CCc1nnc(NC(=O)c2nc(S(=O)(=O)Cc3ccc(C)cc3)ncc2Cl)s1	none (no result: STAT3 activator) | K562 vector FC inactive
Cc1ccccc1Nc1nc(-c2cccnc2)nc2ccccc12	none (no result: STAT3 activator)
CCOc1ccccc1NC(=O)c1nc(S(=O)(=O)Cc2cccc(C)c2)ncc1Cl	ABCB6 inh MLPCN 41 (no result: STAT3 activator) | K562 vector FC inactive
Cc1cccc(CS(=O)(=O)c2ncc(Cl)c(C(=O)Nc3nnc(C(C)C)s3)n2)c1	none (no result: STAT3 activator) | K562 vector FC inactive
COc1ccc(N2CCN(C(=O)CCc3nnc4ccc(N5CCC(C)CC5)nn34)CC2)cc1	none (no result: STAT3 activator)
COc1ccc2nc(-c3ccccc3)[nH]c2c1	none
CCCCNc1oc(-c2ccc(OC)cc2)nc1S(=O)(=O)c1ccccc1	ABCB6 inh MLPCN 69 | ABCB6 inh CP1 inactive
COc1ccc(C(=O)C2CCCN(C(=O)c3cccs3)C2)cc1F (stereo not drawn)	ABCB6 inh MLPCN 71 | ABCB6 inh CP1 inactive
CC(Sc1nnc(-c2ccncc2)n1C)C(=O)Nc1ccc(N2CCOCC2)cc1 (stereo not drawn)	ABCB6 inh MLPCN 69 (no result: STAT3 activator) | ABCB6 inh CP1 inactive
Cc1cccc(NC(=O)CCCN2C(=S)NC(C)(C)CC2C)c1C (stereo not drawn)	none
CCCCOCCCNCc1cccn1CCN1CCOCC1	ABCB6 inh MLPCN 66 (no result: STAT3 activator) | ABCB6 inh CP1 inactive
